Bioassay records deposited in PubChem by The Scripps Research Institute Molecular Screening Center.
PRMT1 FP inh = blocks human protein arginine methyltransferase 1; 370,000 tested, 1.3% active; AID 652257; recombinant PRMT1, activity-based probe fluorescence polarization; inhibition, % at 2.79 µM;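 active means inhibition above about 21% made by adding two undisclosed values, limit read from the data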
RBBP9 inhibitor = human RBBP9 hydrolase inhibition | O75884 | recombinant RBBP9, FP-Rh probe fluorescence polarization | inhibition, % at 7.94 µM | 220,000 tested, 0.2% active;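 active means inhibition above the campaign mean of all tested compounds plus 3 SD, cut at about 14% in these data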;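 further: plate controls were DMSO wells with RBBP9 for no effect and wells lacking RBBP9 protein for full effect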
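System: RBBP9 protein / Quantity: 2.5 µM RBBP9 dispensing solution, before mixing / Also added: Serine-hydrolase probe FP-Rh, 375 nM pre-mixing / Dosing: 7.94 µM single dose, 0.794% DMSO / Timing: enzyme-compound preincubation 30 min, then probe labeling 45 min, 25 °C / Signal: FP readout at 525/598 nm / Controls: DMSO-treated enzyme wells and wells lacking RBBP9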
PME-1 primary = PME-1 (human) inhibition | inhibition, % at 5.9 µM | 320,000 tested, 0.53% active | recombinant PME-1, FP-Rh probe fluorescence polarization | Q9Y570;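 active means inhibition above the campaign mean of all compounds plus 3 SD, cut at about 26% in these data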;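 further: competitive labeling of PME-1 active site by serine hydrolase directed probe; 0% = PME-1 with DMSO and 100% = wells lacking PME-1 enzyme; inhibitors block probe labeling so polarization falls and inhibition rises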
Fam108B counter = Fam108B inhibition, counter-screen for RBBP9 inhibitors | recombinant Fam108B, FP-Rh probe fluorescence polarization | inhibition, % at 9.51 µM | 300,000 tested, 0.33% active | AID 1947;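 active means inhibition above the screen mean inhibition plus 3 SD, computed separately per campaign, cut at about 18% in these data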;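 further: inhibitors lower polarization as less probe binds the enzyme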
PAD4 FP inh = inhibitors of human PAD4 | Q9UM07 | recombinant PAD4, RCA probe fluorescence polarization | inhibition, % at 6.36 µM | 330,000 tested, 0.41% active;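 active means percent inhibition above a cutoff equal to the mean of all tested compounds plus 3 SD, cut at about 15% in these data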;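 further: 0% = PAD4 with RCA probe and DMSO and 100% = probe without PAD4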
GSTO1 counter = GSTO1 inhibition, counter-screen for RBBP9 inhibitors; P78417; 300,000 tested, 1.1% active; inhibition, % at 5.96 µM; recombinant GSTO1, activity-based probe fluorescence polarization; AID 1974;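 active means inhibition above the campaign mean inhibition plus 3 SD, cut at about 35% in these data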;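 further: 0% = GSTO1-1 with DMSO and 100% = wells lacking GSTO1-1 enzyme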
PRMT1 confirm = confirmation of human PRMT1 inhibitors; shares compounds with PRMT1 FP inh; recombinant His-PRMT1, activity-based probe fluorescence polarization; inhibition, % at 2.79 µM; 3,300 tested, 42% active;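 active means mean inhibition across replicates above the hit cutoff derived for the earlier primary screen, cut at about 22% in these data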
Numbers without * were called inactive; / = no result given. Compounds with a hit are over-represented: about 2.3% of the library has one in this group of screens.

SMILES | PRMT1 FP inh | RBBP9 inhibitor | PME-1 primary | Fam108B counter | PAD4 FP inh | GSTO1 counter | PRMT1 confirm
CCC1CCC(NC2CCCCNC2=O)CC1 (stereo not drawn) | 3 | -3 | 7 | 2 | -2 | 9 | /
COc1ccc(OC)c(-n2c(=S)[nH]c3c(sc(=S)n3-c3ccccc3)c2=O)c1 | 65* | -3 | 4 | -1 | -3 | -7 | 9
CC(C)C1Cc2c(C#N)c(N)sc(=S)c2CO1 (stereo not drawn) | 48* | -5 | -4 | -7 | -5 | 0 | 10
CC1CC(C)CN(C(=O)c2ccc(-c3ccc([N+](=O)[O-])cc3)o2)C1 (stereo not drawn) | 35* | / | 1 | 4 | 1 | 3 | 18
Cc1cccc2sc(NNC(=O)c3ccc4c(c3)OCCO4)nc12 | 28* | -6 | 0 | 2 | 0 | 0 | -3
CCCCN1C(=O)CC(Sc2ccccc2C(=O)O)C1=O (stereo not drawn) | 10 | -2 | -1 | -3 | 7 | 11 | /
CCc1nc(SCC(=O)Nc2c(C)n(C)n(-c3ccccc3)c2=O)n[nH]1 | 0 | -1 | -4 | -2 | 4 | -2 | /
Cc1cc(C)c(CNC(=O)c2cc(C3CC3)nc3c2cnn3C(C)C)c(=O)[nH]1 | 1 | / | 0 | / | -1 | / | /
N#Cc1ccc2c(=O)n(-c3ccccc3)sc2c1 | 78* | / | / | / | / | / | 95*
COc1ncnc2sc(-c3ccccc3)cc12 | -1 | 3 | 0 | -1 | -1 | 0 | /
Cc1ccc(S(=O)(=O)NN=CC=CC=NNS(=O)(=O)c2ccc(C)cc2)cc1 | 39* | / | / | / | / | / | 44*
Cc1cccc(NC(=O)CSc2nnc(-c3ccco3)c(-c3ccco3)n2)c1 | 42* | 0 | / | / | / | / | 52*
CN(C(=O)C(C)(C)C)[C@H]1C[C@H]2c3[nH]c4ccccc4c3CCN2C(=O)[C@H]1CO | 1 | / | / | / | / | / | /
Cc1ccc2occ(C3N[C@H](C(=O)O)CS3)c(=O)c2c1 (stereo partly drawn) | 50* | -8 | -7 | -4 | -2 | 33 | 45*
O=[N+]([O-])c1ccc(S(=O)(=O)N2CCSC2c2ccco2)cc1 (stereo not drawn) | 46* | 4 | 0 | 1 | -6 | 6 | 33*
CCN=C(NCC)SC1CC(=O)N(CCc2ccccc2)C1=O (stereo not drawn) | 35* | / | -8 | -2 | 8 | 4 | -1
Cc1c(N2C(=O)/C(=C\c3cccc4ccccc34)SC2=S)c(=O)n(-c2ccccc2)n1C | 5 | 0 | -4 | 2 | 1 | 0 | /
O=[N+]([O-])c1cccc(C(=S)N2CCN(c3ccccc3)CC2)c1 | 35* | -7 | -5 | 1 | 6 | 2 | 7
CCOC(=O)c1cccc(NC(=O)CSc2nc3ccccc3c(=O)n2CC)c1 | 2 | 1 | 5 | 0 | 0 | 0 | /
O=C(NC(=O)c1ccccc1F)OCc1ccc(Cl)cc1Cl | -2 | -8 | -4 | -1 | -2 | 16 | /
Cc1ccc(C(=O)Nc2nnc(CC(=O)N/N=C/c3ccncc3)s2)cc1 | -1 | -5 | -5 | -6 | 4 | -8 | /
Cc1ccc(-n2sc3ccccc3c2=O)cc1S(=O)(=O)N1CCCCC1 | 101* | -41 | 2 | 2 | 25* | 9 | 84*
CC(C)c1cc(=O)oc2c3c4c(cc12)CCCN4CCC3 | 8 | 2 | -7 | -3 | -7 | -5 | /
O=C(c1ccc(-c2ccc([N+](=O)[O-])cc2)o1)N1CCCCC1 | 46* | -3 | -3 | -1 | 1 | -5 | 11
O=C(COC(=O)c1n[nH]c2ccccc12)NC(=O)NCc1ccco1 | 6 | -6 | -11 | -1 | 2 | 0 | /
O=[N+]([O-])c1ccc(COc2cccc(CNc3ccc(F)cc3)c2)cc1 | 2 | -6 | 1 | 5 | -3 | 1 | /
CCc1cc2cc(C)c(C)cc2nc1SCC(=O)NNC(=O)c1ccco1 | 29* | -3 | -1 | 3 | -5 | -5 | -2
COc1ccc(S(=O)(=O)N2CCN(c3ccc4nnc(-c5ccc(F)cc5)n4n3)CC2)cc1 | -4 | -1 | 4 | -5 | 1 | -1 | /
CCn1c2ccccc2c2cc(NC(=O)c3coc(=O)c(Br)c3)ccc21 | -7 | -4 | 3 | 4 | 2 | 6 | /
